# Several values for one entry are separate records, joined by “and”; a condition that tells them apart may be missing. Identical values can stand only once.
# Legend:
# GFP-ZIPK = GFP-ZIPK (Homo sapiens, UniProt O43293); test: FLECS elution from γ-linked ATP Sepharose; type: binding; settings: for elution of GFP-ZIPK from ATP Sepharose: titration 0.1−300 µM
# Procedure, shortened: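 Full-length ZIPK with N-terminal GFP was expressed in HEK293 cells. Crude lysate was bound to γ-linked ATP Sepharose for 0.5 h at 4 °C (pH 7.5, 60 mM MgCl₂), washed with high- then low-salt buffer, and split into 96-well filter plates. Test compound was added for 10 min at RT, as a 900 µM solution (screen) or 0.1−300 µM (titration), in 10% DMSO. Filtrate fluorescence was read at 485/535 nm. Controls were ATP 2−200 mM (positive) and 10% DMSO (negative). Hits were wells with >5000 counts (2.5 × background), checked by Western blot.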
# DAPK3 = DAPK3 (Homo sapiens, UniProt O43293); test: KINOMEscan active-site dependent competition binding assay; settings: DAPK3 (ZIPK); from Kd values
# DAPK3, sequence (O43293 whole entry): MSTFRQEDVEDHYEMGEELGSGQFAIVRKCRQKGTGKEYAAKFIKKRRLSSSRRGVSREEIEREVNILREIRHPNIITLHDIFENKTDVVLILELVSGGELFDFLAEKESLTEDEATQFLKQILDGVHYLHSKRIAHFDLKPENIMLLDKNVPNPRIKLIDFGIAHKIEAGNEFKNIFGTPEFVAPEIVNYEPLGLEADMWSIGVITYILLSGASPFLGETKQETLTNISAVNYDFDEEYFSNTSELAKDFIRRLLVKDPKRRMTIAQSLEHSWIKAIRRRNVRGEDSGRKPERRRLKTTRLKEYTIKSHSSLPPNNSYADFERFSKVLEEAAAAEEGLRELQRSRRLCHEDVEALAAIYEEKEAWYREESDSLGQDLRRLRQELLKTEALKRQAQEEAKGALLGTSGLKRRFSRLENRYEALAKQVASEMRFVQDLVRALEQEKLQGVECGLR
# DAPK1 = DAPK1 (Homo sapiens, UniProt P53355); test: as above; settings: from Kd values
# DAPK1, sequence (P53355 whole entry): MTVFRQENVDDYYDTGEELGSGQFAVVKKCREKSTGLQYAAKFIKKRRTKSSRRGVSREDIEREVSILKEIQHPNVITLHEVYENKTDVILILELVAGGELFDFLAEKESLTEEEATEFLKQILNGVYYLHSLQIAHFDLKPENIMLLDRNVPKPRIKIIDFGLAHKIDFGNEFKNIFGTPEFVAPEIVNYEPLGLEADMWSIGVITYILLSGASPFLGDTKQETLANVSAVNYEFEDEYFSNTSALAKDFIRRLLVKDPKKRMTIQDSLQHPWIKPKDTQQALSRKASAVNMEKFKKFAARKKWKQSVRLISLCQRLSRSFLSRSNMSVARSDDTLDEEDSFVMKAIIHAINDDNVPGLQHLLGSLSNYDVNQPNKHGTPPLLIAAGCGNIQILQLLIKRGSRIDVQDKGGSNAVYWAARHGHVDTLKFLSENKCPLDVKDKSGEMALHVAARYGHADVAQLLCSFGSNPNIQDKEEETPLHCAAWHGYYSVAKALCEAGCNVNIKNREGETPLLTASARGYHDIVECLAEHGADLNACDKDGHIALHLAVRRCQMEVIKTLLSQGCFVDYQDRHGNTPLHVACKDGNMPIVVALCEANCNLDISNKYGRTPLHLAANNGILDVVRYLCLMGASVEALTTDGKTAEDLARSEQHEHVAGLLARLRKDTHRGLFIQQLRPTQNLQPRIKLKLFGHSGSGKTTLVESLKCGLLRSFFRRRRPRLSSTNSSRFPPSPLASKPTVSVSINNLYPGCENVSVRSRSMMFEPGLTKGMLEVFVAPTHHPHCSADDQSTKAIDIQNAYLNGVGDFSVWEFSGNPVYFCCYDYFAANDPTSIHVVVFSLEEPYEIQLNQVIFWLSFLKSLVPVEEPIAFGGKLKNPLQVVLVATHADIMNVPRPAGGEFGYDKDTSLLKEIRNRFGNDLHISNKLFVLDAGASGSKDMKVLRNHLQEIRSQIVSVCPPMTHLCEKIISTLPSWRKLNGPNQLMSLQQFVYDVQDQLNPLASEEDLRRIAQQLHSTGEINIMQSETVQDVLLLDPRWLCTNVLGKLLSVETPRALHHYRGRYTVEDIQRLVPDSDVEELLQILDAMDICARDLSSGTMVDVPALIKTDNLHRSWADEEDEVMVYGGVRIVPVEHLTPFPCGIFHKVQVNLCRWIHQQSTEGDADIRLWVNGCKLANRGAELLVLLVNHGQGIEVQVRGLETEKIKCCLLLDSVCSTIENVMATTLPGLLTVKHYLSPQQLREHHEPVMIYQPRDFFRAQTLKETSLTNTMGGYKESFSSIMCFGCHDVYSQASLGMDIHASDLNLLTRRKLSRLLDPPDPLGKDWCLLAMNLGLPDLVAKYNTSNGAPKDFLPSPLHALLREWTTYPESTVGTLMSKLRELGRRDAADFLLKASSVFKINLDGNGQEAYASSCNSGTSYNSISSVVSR
# [1] = system: rat caudal arterial smooth muscle; test: RLC20 phosphorylation in rat caudal arterial smooth muscle; settings: 100 µM; 30 min CLa exposure
# aortic SM cells = test: RLC20 phosphorylation in aortic smooth muscle cells, basal and S1P stimulated; type: cell-based, human; settings: 50 µM, 30 min; for relative percent RLC20 phosphorylation, S1P stimulated state: S1P 0.25 µM
# Procedure, shortened: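 A mouse aortic smooth muscle cell line was grown in AmnioMax with 10% FBS at 37 °C and 5% CO₂, then serum-starved for 16 h. Subconfluent cells were given S1P (0.25 µM, 5 min) or left basal. They were then treated with test compound (50 µM) or 0.1% DMSO for 30 min. Cells were lysed in 1% SDS, 300 mM NaCl and 50 mM Tris-HCl pH 7.5. Phospho-RLC20 was measured by Western blot and densitometry.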
# [2] = system: rat caudal arterial smooth muscle strips; test: Calyculin A induced contraction of rat caudal arterial smooth muscle strips; settings: 100 µM, calyculin A 0.5 mM; for maximum contractile force: 3 h
# Procedure, shortened: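 Intact rat caudal arterial smooth muscle strips were contracted with calyculin A (0.5 mM, 3 h). This was done in the presence of vehicle (DMSO) or test compound at 100 µM. Maximal force was expressed as percent of an initial reference KCl contraction. Time to reach 50% of maximal contraction after calyculin A was also calculated.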
# IRAK4 = molecular target: T1, IRAK4 (Homo sapiens, UniProt Q9NWZ3); test: 33P-ATP filter-binding kinase assay; type: biochemical
# T1 sequence (Q9NWZ3 1-460): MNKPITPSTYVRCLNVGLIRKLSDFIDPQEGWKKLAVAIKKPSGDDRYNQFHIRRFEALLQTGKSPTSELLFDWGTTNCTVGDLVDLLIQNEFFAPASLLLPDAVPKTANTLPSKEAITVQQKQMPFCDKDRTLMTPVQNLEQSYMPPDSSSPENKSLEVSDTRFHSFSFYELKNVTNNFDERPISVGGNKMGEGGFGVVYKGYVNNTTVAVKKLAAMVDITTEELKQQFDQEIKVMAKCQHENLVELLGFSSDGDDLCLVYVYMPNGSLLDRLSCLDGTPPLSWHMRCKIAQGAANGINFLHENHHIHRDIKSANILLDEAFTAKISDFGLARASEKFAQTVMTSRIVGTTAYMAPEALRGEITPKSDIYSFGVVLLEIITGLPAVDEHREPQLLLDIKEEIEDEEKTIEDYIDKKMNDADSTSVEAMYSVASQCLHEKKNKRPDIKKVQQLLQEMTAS
# CaMK2 = test: 33P-ATP filter-binding kinase assay; type: biochemical, human; settings: read-out: % activity against kinase, kinome profile
# Procedure, shortened: (§1)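 Kinome panel of 124 purified protein kinases run by an outside profiling centre using a ³³P-ATP filter-binding assay. Test compound was tested at 10 µM. Read-out is residual % enzyme activity.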
# PKA = PKA (Homo sapiens, UniProt P17612); test: 33P-ATP filter-binding kinase assay; type: biochemical; settings: read-out: % activity against kinase, kinome profile
# Procedure, shortened: as §1
# smMLCK = smMLCK (Homo sapiens, UniProt Q15746); test: 33P-ATP filter-binding kinase assay; type: biochemical
# smMLCK, sequence (Q15746 1464-1719 limits assumed): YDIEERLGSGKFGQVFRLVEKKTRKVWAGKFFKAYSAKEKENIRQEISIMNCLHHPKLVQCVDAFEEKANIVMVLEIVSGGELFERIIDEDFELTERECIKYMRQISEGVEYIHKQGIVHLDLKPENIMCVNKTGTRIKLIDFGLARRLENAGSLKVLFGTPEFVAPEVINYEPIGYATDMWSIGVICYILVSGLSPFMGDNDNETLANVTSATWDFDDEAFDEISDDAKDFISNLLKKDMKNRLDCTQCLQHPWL
# rabbit ileum = test: RLC20 and MYPT1 phosphorylation in Ca2+-sensitized rabbit ileum; settings: HS38 50 µM
# PIM1 = PIM1 (Homo sapiens, UniProt P11309); test: 33P-ATP filter-binding kinase assay; type: biochemical
# PIM1, sequence (P11309 whole entry): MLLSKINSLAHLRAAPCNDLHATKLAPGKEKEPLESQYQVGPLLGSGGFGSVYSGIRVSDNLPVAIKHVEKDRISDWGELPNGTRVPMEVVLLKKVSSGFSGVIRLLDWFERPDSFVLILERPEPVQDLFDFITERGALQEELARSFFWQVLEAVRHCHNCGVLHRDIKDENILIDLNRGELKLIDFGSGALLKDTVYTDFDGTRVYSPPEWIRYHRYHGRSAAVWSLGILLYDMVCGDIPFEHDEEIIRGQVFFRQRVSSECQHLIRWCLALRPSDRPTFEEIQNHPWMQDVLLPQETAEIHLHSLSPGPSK
# PKN2 = PKN2 (Homo sapiens, UniProt Q16513); test: 33P-ATP filter-binding kinase assay; type: biochemical; settings: read-out: % activity against kinase, kinome profile
# PKN2, sequence (Q16513 whole entry): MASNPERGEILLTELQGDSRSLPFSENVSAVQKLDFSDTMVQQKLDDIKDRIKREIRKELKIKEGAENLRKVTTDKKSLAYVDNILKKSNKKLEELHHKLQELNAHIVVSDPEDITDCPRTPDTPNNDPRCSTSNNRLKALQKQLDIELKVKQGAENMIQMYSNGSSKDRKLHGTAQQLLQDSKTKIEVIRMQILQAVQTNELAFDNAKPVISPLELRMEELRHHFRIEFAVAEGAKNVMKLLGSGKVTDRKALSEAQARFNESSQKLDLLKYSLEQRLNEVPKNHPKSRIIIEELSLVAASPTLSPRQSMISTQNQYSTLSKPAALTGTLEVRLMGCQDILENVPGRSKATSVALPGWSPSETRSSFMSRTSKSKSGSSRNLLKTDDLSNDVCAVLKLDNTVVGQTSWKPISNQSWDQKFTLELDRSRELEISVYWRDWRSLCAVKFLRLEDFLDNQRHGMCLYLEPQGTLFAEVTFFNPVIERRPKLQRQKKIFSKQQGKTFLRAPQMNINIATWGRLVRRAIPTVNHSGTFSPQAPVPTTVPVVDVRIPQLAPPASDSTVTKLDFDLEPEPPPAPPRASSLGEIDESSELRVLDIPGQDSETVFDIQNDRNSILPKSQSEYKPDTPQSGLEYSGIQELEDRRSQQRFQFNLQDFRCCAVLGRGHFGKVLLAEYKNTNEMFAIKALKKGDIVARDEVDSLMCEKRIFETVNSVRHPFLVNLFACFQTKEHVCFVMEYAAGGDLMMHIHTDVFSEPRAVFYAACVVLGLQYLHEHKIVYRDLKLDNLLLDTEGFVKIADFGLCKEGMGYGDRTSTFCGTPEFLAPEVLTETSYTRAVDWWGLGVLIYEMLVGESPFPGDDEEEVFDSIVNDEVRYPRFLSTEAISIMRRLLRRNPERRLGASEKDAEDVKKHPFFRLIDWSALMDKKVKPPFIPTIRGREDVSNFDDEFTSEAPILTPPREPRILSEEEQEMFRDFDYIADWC
# Procedure, shortened: as §1
# CK1α = CK1α (Homo sapiens, UniProt P48729); test: 33P-ATP filter-binding kinase assay; type: biochemical; settings: read-out: % activity against kinase, kinome profile
# CK1α, sequence (P48729 whole entry): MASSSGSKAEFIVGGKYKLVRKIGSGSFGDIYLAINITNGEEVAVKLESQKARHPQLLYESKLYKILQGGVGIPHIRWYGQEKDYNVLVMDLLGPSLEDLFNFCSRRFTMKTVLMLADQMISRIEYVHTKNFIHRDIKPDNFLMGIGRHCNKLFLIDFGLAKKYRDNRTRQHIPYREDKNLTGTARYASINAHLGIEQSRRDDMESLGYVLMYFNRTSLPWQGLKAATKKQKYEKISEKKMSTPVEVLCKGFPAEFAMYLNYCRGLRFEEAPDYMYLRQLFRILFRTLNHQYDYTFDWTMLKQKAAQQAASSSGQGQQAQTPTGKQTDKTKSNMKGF
# Procedure, shortened: as §1
# [3] = system: rabbit ileum smooth muscle; test: Ca2+-independent force development in rabbit ileum after MC-LR; settings: pCa 9.0; MC-LR 10 µM
# PIM2 = PIM2 (Homo sapiens, UniProt Q9P1W9); test: 33P-ATP filter-binding kinase assay; type: biochemical
# PIM2, sequence (Q9P1W9 whole entry): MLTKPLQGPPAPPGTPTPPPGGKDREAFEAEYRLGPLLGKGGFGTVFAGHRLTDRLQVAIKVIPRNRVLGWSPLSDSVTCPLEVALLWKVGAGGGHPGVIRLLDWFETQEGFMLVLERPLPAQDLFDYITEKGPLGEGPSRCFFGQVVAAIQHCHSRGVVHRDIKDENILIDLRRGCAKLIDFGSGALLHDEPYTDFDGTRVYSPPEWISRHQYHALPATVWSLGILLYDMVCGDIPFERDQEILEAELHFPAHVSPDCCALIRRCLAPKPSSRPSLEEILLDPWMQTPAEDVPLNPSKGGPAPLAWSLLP
# [4] = system: human coronary artery smooth muscle cells (CA-VSMC); test: Phosphorylation in human coronary artery smooth muscle cells; type: cell-based; settings: HS38 10 µM, 40 min
# ROCK2 = ROCK2 (Rattus norvegicus, UniProt Q62868); test: 33P-ATP filter-binding kinase assay; type: biochemical, human
# ROCK2, sequence (Q62868 2-543 limits assumed): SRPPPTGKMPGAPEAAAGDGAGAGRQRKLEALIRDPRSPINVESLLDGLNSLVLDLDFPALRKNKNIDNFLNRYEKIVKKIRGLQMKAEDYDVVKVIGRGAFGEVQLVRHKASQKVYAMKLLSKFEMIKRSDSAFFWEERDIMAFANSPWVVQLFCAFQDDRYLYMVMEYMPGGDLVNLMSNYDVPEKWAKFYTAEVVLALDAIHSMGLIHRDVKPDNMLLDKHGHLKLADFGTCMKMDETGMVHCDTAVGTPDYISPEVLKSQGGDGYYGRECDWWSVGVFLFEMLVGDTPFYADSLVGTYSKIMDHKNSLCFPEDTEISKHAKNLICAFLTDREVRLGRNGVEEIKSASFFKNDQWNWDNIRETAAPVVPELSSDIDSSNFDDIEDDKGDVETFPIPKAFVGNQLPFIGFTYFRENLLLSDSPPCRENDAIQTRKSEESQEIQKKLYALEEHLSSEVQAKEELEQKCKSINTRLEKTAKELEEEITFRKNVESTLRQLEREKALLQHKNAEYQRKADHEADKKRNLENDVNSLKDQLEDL
# GFP-ZIPK, sequence (O43293 whole entry): as the sequence (O43293 whole entry) above
smiles,measurement,setting,value
"O=c1[nH]c(SCCO)nc2c1cnn2-c1cccc(Cl)c1 [HS43, 1-(3-Chlorophenyl)-6-((2-hydroxyethyl)thio)-1,5-dihydro-4H-pyrazolo[3,4-d]pyrimidin-4-one]",elution of GFP-ZIPK from ATP Sepharose,GFP-ZIPK,eluted far less GFP-ZIPK
same,fold less potent than HS38 / lower affinity,DAPK3,5 fold and ~ 5 fold
same,fold less potent than HS38,DAPK1,~ 5 fold
same,RLC20 phosphorylation,[1],did not affect
same,"relative percent RLC20 phosphorylation, basal (unstimulated) state",aortic SM cells,did not significantly affect
same,"relative percent RLC20 phosphorylation, S1P stimulated state",aortic SM cells,did not significantly affect
same,time required to reach 50% of maximal contraction (t1/2 max),[2],did not significantly affect
same,maximum contractile force,[2],did not significantly affect
"CC(Sc1nc2c(cnn2-c2cccc(Cl)c2)c(=O)[nH]1)C(N)=O (stereo not shown) [HS38, 2-((1-(3-chlorophenyl)-4-oxo-4,5-dihydro-1H-pyrazolo[3,4-d]pyrimidin-6-yl)thio)propanamide]",fold less potent than against DAPK1 and PIM3,IRAK4,~ 10 fold
same,inhibition,CaMK2,< 10%
same,inhibition,PKA,< 10%
same,increase in fluorescence above background,"GFP-ZIPK; FLECS screen, elution of GFP-ZIPK, drug candidate 900 µM solution",> 4 fold
same,elution of GFP-ZIPK from ATP Sepharose,GFP-ZIPK,produced a sigmoidal curve
same,fold less potent than against DAPK1 and PIM3,smMLCK,~ 100 fold
same,MYPT1 Thr696 phosphorylation level,rabbit ileum,significantly reduced
same,RLC20 phosphorylation level,rabbit ileum,significantly reduced
same,RLC20 phosphorylation,[1],significant reduction
same,"relative percent RLC20 phosphorylation, basal (unstimulated) state",aortic SM cells,significantly decreased
same,"relative percent RLC20 phosphorylation, S1P stimulated state",aortic SM cells,significantly decreased
same,time required to reach 50% of maximal contraction (t1/2 max),[2],more than doubled
same,maximum contractile force,[2],without significantly affecting
same,fold less potent than against DAPK1 and PIM3,PIM1,~ 10 fold
same,inhibition,PKN2,< 10%
same,inhibition,CK1α,< 10%
same,lag time to the onset of force,[3],increased
same,rate of force development (t1/2),[3],increased
same,fold less potent than against DAPK1 and PIM3,PIM2,~ 100 fold
same,phosphorylation state of Par-4,[4],not significantly affected
same,phosphorylation state of T855 of MYPT1,[4],not significantly affected
same,decrease in RLC20 phosphorylation,[4]; serum-free and 5% FBS conditions,21−23%
same,IC50,ROCK2,> 200 µM
same,activity against ROCK2,"ROCK2; ROCK2, duplicate validation",completely inactive
same,inhibition,"ROCK2; read-out: % activity against kinase, ROCK2, kinome profile",< 10%
"O=S(=O)(c1cccc2c(I)cccc12)N1CCCNCC1 [ML-7, reference compound]",elution of GFP-ZIPK from ATP Sepharose,GFP-ZIPK,failed to elute GFP-ZIPK

# — paper PMC4445880 (ACS chemical biology, 2013)
